Source: ChEMBL document CHEMBL4732020, “The modulatory role of sulfated and non-sulfated small molecule heparan sulfate-glycomimetics in endothelial dysfunction: absolute structural clarification, molecular docking and simulated dynamics, SAR analyses and ADMET studies” (RSC Med Chem, 2021)

What was measured:
[1] = target: Voltage-gated inwardly rectifying potassium channel KCNH2 (Homo sapiens, UniProt Q12809); test: Inhibition of recombinant human ERG expressed in CHO cells at -80 mV holding potential by automated patch clamp method; type: cell-based
Sequence of Voltage-gated inwardly rectifying potassium channel KCNH2 (Q12809 whole entry): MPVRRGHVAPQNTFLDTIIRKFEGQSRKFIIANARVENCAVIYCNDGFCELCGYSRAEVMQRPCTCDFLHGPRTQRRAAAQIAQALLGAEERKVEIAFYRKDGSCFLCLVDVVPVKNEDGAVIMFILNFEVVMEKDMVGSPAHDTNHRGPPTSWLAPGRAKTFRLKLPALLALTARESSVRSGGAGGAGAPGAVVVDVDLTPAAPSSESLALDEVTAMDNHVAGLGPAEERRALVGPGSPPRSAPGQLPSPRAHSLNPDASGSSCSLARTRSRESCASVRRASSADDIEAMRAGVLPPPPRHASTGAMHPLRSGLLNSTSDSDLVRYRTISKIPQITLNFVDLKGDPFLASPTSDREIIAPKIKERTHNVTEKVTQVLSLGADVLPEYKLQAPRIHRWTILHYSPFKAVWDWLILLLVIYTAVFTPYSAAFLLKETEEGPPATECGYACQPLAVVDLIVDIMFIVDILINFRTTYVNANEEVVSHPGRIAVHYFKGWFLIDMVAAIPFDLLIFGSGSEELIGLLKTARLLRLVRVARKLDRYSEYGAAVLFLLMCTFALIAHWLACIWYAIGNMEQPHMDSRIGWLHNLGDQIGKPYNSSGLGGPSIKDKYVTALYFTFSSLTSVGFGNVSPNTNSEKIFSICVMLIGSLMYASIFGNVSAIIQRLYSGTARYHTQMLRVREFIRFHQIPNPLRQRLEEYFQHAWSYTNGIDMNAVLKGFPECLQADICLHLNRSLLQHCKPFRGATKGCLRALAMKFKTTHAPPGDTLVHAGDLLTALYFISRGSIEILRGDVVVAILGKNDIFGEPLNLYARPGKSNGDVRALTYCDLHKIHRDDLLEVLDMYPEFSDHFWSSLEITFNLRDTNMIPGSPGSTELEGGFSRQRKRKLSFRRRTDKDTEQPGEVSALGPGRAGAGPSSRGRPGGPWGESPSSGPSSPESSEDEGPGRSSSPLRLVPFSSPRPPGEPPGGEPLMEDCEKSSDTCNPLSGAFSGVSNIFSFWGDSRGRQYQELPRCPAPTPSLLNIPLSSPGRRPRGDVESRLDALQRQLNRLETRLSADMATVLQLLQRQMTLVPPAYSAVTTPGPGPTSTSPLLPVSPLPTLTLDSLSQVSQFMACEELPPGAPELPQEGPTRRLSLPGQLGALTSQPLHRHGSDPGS
In short: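 hERG-CHO cells on automated IonWorks patch clamp at room temperature. Extracellular DPBS pH 7.2, HEPES-buffered intracellular solution, amphotericin B perforation. Compounds typically at 0.008–25 µM (5-fold steps, final DMSO 0.25%), 300 s exposure, 4 replicate wells. Response is post/pre current ×100; IC50 from Hill fit.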

HepG2 (Homo sapiens) = test: Cytotoxicity against HepG2 cells assessed as reduction in cell viability incubated for 72 hrs by MTT assay; settings: hepg2, 72 h
[2] = Metabolic stability in mouse liver microsomes assessed as intrinsic clearance at 3 uM measured up to 45 mins in presence of NADPH by LC-MS/MS analysis; type: ADME, Microsome; settings: read-out: CLH
In short: (§1)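 Pooled liver microsomes 0.5 mg/mL protein in 0.1 M phosphate pH 7.4 with compound 3 µM (0.25% DMSO), prewarmed at 37 °C. Started with NADPH 1 mM; sampled at 0, 5, 15, 30, 45 min into methanol. Minus-NADPH control at 45 min; single incubations. t½ = 0.693/k; CLint = V×0.693/t½ in µL/min/mg protein.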

HepG2 [3] = test: Antioxidant activity in human HepG2 cells assessed as decrease in FFA-induced NADPH oxidase activity by lucigenin-enhanced chemiluminescence based scintillation counting method relative to control; type: functional
In short: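 HepG2 cells given FFA-BSA (palmitate 100 µmol/L) with glycomimetics 1 µmol/L for 3 h, or 12 h pretreatment then 3 h palmitate. Homogenized in 20 mmol/L H2KPO4/1 mmol/L EDTA with protease inhibitors. 50 µg protein with NADPH 100 µmol/L and lucigenin 5 µmol/L; luminescence over 200 s. Basal activity subtracted; expressed as RLU/min/µg protein.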

[4] = Chemical stability of compound; type: physicochemical
[5] = Metabolic stability in rat liver microsomes assessed as half life at 3 uM measured up to 45 mins in presence of NADPH by LC-MS/MS analysis; type: ADME, Microsome; in short: as §1
[6] = Kinetic solubility of compound in PBS at pH 7.4 incubated for 2 hrs by turbidometric analysis; type: physicochemical; settings: read-out: Kinetic_solubility
In short: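 DMSO solutions diluted 1 in 100 into 0.01 M PBS pH 7.4 (final 1% DMSO) to give 1–100 µM; 7 replicate wells. Incubated 2 h at 37 °C, absorbance read at 620 nm. Solubility estimated as the concentration raising absorbance above vehicle.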

HepG2 [7] = test: Antioxidant activity in human HepG2 cells assessed as decrease in FFA-induced ROS production after 24 hrs by ethidium/DAPI based fluorescence assay relative to control; type: functional
In short: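 Cells in serum-free DMEM with 2% fatty-acid-free BSA or palmitate-BSA (100 µmol/L) plus glycomimetics (1 or 10 µmol/L) for 24 h. Then 10 µmol/L dihydroethidium in Hepes-buffered solution for 30 min, DAPI 0.3 µmol/L counterstain. Fluorescence microscopy with constant imaging settings; ROS taken as ethidium/DAPI fluorescence ratio.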

HepG2 [8] = test: Cytotoxicity against human HepG2 cells assessed as reduction in cell viability incubated for 72 hrs by MTT assay; type: cell-based; settings: hepg2, 72 h
In short: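 HepG2 plated 24 h before dosing. Compound at 8 concentrations in triplicate, serially diluted in 0.5% DMSO growth medium, for 72 h. MTT loaded 1 h before end; solubilised in DMSO, read at 570 nm. Significance limits come from vehicle wells. Minimum effective concentration taken from the lowest concentration exceeding significance; AC50 fitted when dose-response is clear.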

[9] = target: T1, Nitric oxide synthase 3 (Homo sapiens) (UniProt P29474); test: Induction of eNOS phosphorylation in FFA-induced oxidatively stress human HepG2 cells by Western blot analysis relative to control; parameters: concentration or dose not given beside the values
T1 sequence (whole entry): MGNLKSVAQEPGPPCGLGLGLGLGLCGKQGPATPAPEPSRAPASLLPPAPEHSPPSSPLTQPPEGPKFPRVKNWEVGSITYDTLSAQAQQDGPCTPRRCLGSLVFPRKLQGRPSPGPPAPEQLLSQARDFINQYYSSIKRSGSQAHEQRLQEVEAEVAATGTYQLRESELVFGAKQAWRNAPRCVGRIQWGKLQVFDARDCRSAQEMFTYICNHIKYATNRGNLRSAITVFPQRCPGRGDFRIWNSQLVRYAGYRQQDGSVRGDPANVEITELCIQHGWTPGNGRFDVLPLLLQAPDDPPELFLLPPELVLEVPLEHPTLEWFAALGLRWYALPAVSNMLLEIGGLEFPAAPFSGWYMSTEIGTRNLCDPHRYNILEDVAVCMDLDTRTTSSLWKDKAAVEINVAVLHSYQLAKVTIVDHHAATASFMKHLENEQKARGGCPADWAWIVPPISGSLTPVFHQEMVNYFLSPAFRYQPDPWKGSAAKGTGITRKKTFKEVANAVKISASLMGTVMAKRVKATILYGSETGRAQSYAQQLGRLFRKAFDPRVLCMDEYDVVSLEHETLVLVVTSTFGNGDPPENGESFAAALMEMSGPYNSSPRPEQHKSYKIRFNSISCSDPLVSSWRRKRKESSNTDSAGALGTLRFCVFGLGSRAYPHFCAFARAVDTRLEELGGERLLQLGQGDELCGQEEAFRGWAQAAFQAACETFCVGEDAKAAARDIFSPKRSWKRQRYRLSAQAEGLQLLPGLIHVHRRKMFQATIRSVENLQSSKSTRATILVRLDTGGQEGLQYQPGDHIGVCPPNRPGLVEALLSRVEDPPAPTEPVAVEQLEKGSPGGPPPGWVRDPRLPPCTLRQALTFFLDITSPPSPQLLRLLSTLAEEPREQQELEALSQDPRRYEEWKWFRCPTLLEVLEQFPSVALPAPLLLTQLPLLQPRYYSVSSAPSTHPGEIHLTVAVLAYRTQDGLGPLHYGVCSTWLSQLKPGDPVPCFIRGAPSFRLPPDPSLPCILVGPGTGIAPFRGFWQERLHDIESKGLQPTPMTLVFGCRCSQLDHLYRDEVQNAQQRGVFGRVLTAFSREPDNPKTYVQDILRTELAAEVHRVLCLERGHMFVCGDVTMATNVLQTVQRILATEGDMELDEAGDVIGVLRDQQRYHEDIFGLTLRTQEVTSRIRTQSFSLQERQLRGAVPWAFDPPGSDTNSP
In short: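 HepG2 stressed with palmitate 100 µmol/L-BSA plus glycomimetics 1 µmol/L. Lysed in RIPA, 30 µg protein by SDS-PAGE onto PVDF. Blocked 1 h in 5% milk/TBS-T; rabbit anti-phospho-eNOS overnight at 4 °C, HRP secondary 1 h at RT, ECL detection. Signal quantified by densitometry.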

HepG2 [10] = test: Antioxidant activity in human HepG2 cells assessed as decrease in FFA-induced oxidatively stress by measuring NO production using DAF-2 by H2DCFDA dye based fluorescence assay relative to control; type: functional; parameters: concentration or dose not given beside the values
In short: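 Palmitate (100 µmol/L)-BSA stressed HepG2 with glycomimetics 1 µmol/L (3 h co-treatment or 12 h pretreatment). For NO: L-arginine 100 µmol/L for 5 min at 37 °C, DAF-2 0.1 µmol/L for 2 min, then A23187 for 30 min; ex 485/em 540 nm, autofluorescence subtracted. L-NAME 100 µmol/L in some runs. ROS: CM-H2DCFDA 10 µmol/L, 30 min, 37 °C, ex 490/em 540 nm.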

[11] = Metabolic stability in mouse liver microsomes assessed as half life at 3 uM measured up to 45 mins in presence of NADPH by LC-MS/MS analysis; type: ADME, Microsome; in short: as §1
[12] = Metabolic stability in rat liver microsomes assessed as intrinsic clearance at 3 uM measured up to 45 mins in presence of NADPH by LC-MS/MS analysis; type: ADME, Microsome; settings: read-out: CLH; in short: as §1

Row | microsomal CLint at 3 µM [2] | Stabilty [4] | half-life at 3 µM [5] | solubility kinetic at 2 h [6] | Activity [9] | half-life at 3 µM [11] | microsomal CLint at 3 µM [12] | Compound | IC50 [1] | Activity (HepG2 (Homo sapiens)) | inhibition (INH) (HepG2 [3]) | inhibition (INH) (HepG2 [7]) | Activity (HepG2 [8]) | Activity (HepG2 [10])
1 | 2.88 µL/min/mg | Stable | 35.7 h | > 100 µM | 318% | 8.03 h | 0.649 µL/min/mg | COC(=O)c1cc(OC[C@H](COS(=O)(=O)[O-])OS(=O)(=O)[O-])ccc1OC[C@@H](COS(=O)(=O)[O-])OS(=O)(=O)[O-].[Na+].[Na+].[Na+].[Na+] | > 25 µM | Non-Toxic | 31% | 29% | Non-Toxic | 62%
2 |  | Stable |  |  | 613% |  |  | COC(=O)c1cc(OC[C@H](COS(=O)(=O)[O-])OS(=O)(=O)[O-])ccc1OCCCCOS(=O)(=O)[O-].[Na+].[Na+].[Na+] |  | Non-Toxic | 31% | 23% | Non-Toxic | 52%
3 |  |  |  |  | 286% |  |  | COC(=O)c1cc(OC[C@H](O)CO)ccc1OC[C@@H](O)CO (mixture of isomers) |  |  | 26% | 36% |  | 46%
4 |  |  |  |  | 294% |  |  | O=C([O-])c1cc(OC[C@@H](O)CO)ccc1OC[C@H](O)CO.[Na+] (mixture of isomers) |  |  | 27% | 19% |  | 52%
5 |  | Stable |  |  | 397% |  |  | COC(=O)c1cc(OC[C@@H](COS(=O)(=O)[O-])OS(=O)(=O)[O-])ccc1OCCCCOS(=O)(=O)[O-].[Na+].[Na+].[Na+] |  | Non-Toxic | 27% | 39% | Non-Toxic | 63%
6 |  |  |  |  | 312% |  |  | O=C([O-])c1cc(OC[C@H](O)CO)ccc1OC[C@@H](O)CO.[Na+] (mixture of isomers) |  |  | 21% | 23% |  | 41%
7 | 0.755 µL/min/mg | Stable | 2.42 h | > 100 µM | 342% | 30.7 h | 9.56 µL/min/mg | COC(=O)c1cc(OC[C@@H](COS(=O)(=O)[O-])OS(=O)(=O)[O-])ccc1OC[C@H](COS(=O)(=O)[O-])OS(=O)(=O)[O-].[Na+].[Na+].[Na+].[Na+] |  | Non-Toxic | 29% | 28% | Non-Toxic | 110%
